Our source for the MIC and IC50 values is ChEMBL document CHEMBL3297671, “Identification and bioactivity of 3-epi-xestoaminol C isolated from the New Zealand brown alga Xiphophora chondrophylla” (J Nat Prod, 2014).

Assay [1] relates to Escherichia coli. Put plainly: Antimicrobial activity against Escherichia coli ATCC 25922 assessed as compound level causing less than 2% growth after 16 hrs by serial dilution method. It counts as functional. As to conditions: ATCC 25922, 16 h.
Assay [2] relates to Staphylococcus aureus. Put plainly: Antimicrobial activity against Staphylococcus aureus ATCC 25923 assessed as compound level causing less than 2% growth after 16 hrs by serial dilution method. The class given is functional. As to conditions: ATCC 25923, 16 h. In a few lines:
(§1)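 Values are read from dose-response curves. No IC50 is calculated where the curve is too steep.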

The subject of assay [3] is Pseudomonas aeruginosa. Description: Antimicrobial activity against Pseudomonas aeruginosa PAO1 after 16 hrs by serial dilution method. It counts as functional, organism-based.
For assay [4], the system named is Pseudomonas aeruginosa. Description: Antimicrobial activity against Pseudomonas aeruginosa PAO1 assessed as compound level causing less than 2% growth after 16 hrs by serial dilution method. The class given is functional.
For assay [5], the system named is Staphylococcus aureus. Description: Antimicrobial activity against Staphylococcus aureus ATCC 25923 after 16 hrs by serial dilution method. It counts as functional, organism-based. The settings on record: ATCC 25923, 16 h.
Assay [6] concerns Escherichia coli. Put plainly: Antimicrobial activity against Escherichia coli ATCC 25922 after 16 hrs by serial dilution method. The class given is functional, organism-based. The settings on record: ATCC 25922, 16 h.
Assay [7] has as its system Saccharomyces cerevisiae. Description: Antimicrobial activity against Saccharomyces cerevisiae assessed as compound level causing less than 2% growth after 16 hrs by serial dilution method. The class given is functional. In a few lines: as §1
The subject of assay [8] is Saccharomyces cerevisiae. Put plainly: Antimicrobial activity against Saccharomyces cerevisiae after 16 hrs by serial dilution method. The class given is functional, organism-based. In a few lines: as §1
For assay [9], the system named is HL-60. Put plainly: Cytotoxicity against human HL60 cells assessed as compound level causing less than 2% growth after 48 hrs by MTT assay. It counts as functional.
Assay [10] can be described thus: Cytotoxicity against human HEK cells assessed as compound level causing less than 2% growth after 48 hrs by MTT assay. It counts as functional, HEK293. For orientation: Tetrazolium assays rely on reduction of a dye to a coloured formazan, in cell work by metabolically active cells.
In assay [11] the test system is HL-60. Description: Cytotoxicity against human HL60 cells after 48 hrs by MTT assay. The class given is functional, cell-based. The settings on record: HL-60, 48 h.
A short description of assay [12]: Cytotoxicity against human HEK cells after 48 hrs by MTT assay. The settings on record: HEK293, 48 h. It counts as functional, cell-based.

≈ marks a conversion by molar mass, not a printed value. Calls of active or inactive are those of the source. No cut-off for these calls is given here.

The term IC50 denotes the concentration that inhibits the measured activity by half. `CN(C)[C@@H]1C(O)=C(C(N)=O)C(=O)[C@@]2(O)C(O)=C3C(=O)c4c(O)cccc4[C@@](C)(O)[C@H]3C[C@@H]12` [TETRACYCLINE]: the MIC in [1] was at least 500 µM; in [2] it was 62.5 µM (≈ 27.8 µg/mL); in [4] (PAO1, 16 h), over 500 µM. Moreover, the IC50 in [3] (Pseudomonas aeruginosa, PAO1, 16 h, read-out: IC50) turned out to be 143 µM; in [5], 5.7 µM; in assay [6], 26.4 µM.
With `C[C@@H]1C[C@@H]([C@H](O)CC2CC(=O)NC(=O)C2)C(=O)[C@@H](C)C1` [CYCLOHEXIMIDE], the MIC in [7] was found to be 1 µM (≈ 0.281 µg/mL). Further, the midpoint of inhibition in [8], the IC50, lay at 0.04 µM.
For `CCCCCCCCCCC[C@H](O)[C@H](C)N`, the MIC was 32.7 µM (≈ 7.5 µg/mL) in assay [9], 32.6 µM (≈ 7.48 µg/mL) in [1], 65.1 µM (≈ 14.9 µg/mL) in assay [2] and 32.7 µM (≈ 7.5 µg/mL) in assay [10]. Further, the IC50 entry in assay [3] is “Not Active”; in assay [11] it was 8.8 µM; in [8] it was 17.1 µM; in assay [12], 18 µM; in [5], 17 µM. Besides, the MIC entry in assay [4] and in assay [7] was “inactive” each time.
